Reference: publication PMC2885444 (The Biochemical journal, 2009)

Key:
CHD4 PHD2 finger = CHD4 PHD2 finger (Homo sapiens, UniProt Q14839); assay: NMR titration; assay type: binding; settings: for NMR exchange regime: 1H,15N HSQC titration, NMR time scale
[1] = test system: CHD4 PHD2 finger (GST-fusion); assay type: binding; settings: C-terminal biotinylated peptides (residues 1–21; H3K27/H3K36 residues 21–44), streptavidin–Sepharose beads, 50 mM Tris pH 7.5, 150 mM NaCl, 0.05% Nonidet P-40; anti-GST HRP detection
[2] = test system: CHD4 PHD2 finger, Asp^454 substituted with valine; assay: Binding of PHD2 with Asp454 substituted with valine; settings: Asp454 to valine mutant
CHD4 PHD2 F448A mutant = assay: Binding and NMR of F448A mutant; settings: F448A mutant vs wild-type
In short: (§1)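 Point mutant of the PHD2 finger was made by PCR mutagenesis and expressed as a GST fusion in E. coli BL21(DE3) pLysS on ¹⁵NH₄Cl minimal medium. It was purified on glutathione beads, tag-cleaved, then held in 20 mM Tris pH 6.8–7.5, 150 mM NaCl, 10 mM DTT and 1 mM NaN₃. ¹H,¹⁵N HSQC was run at 500 MHz with increasing 12-mer histone tail peptides. Kd came from a nonlinear least-squares fit of normalized shift changes.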

CHD4 PHD2 E447A mutant = CHD4 PHD2 E447A mutant (Homo sapiens, UniProt Q14839, E450A); assay: NMR titration, E447A mutant; assay type: binding
In short: as §1

[3] = test system: PHD fingers of BHC80 and AIRE (mutants); settings: aspartate to alanine or hydrophobic residue to tryptophan; ref [17],[27]; cited from earlier work
CHD4 PHD2 C460W mutant = CHD4 PHD2 C460W mutant (Homo sapiens, UniProt Q14839, C463W); assay: NMR titration, C460W mutant; assay type: binding
In short: as §1

CHD4 PHD2 finger, sequence (Q14839 449-496 limits assumed): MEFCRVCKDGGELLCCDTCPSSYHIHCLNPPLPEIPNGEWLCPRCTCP
CHD4 PHD2 C460W mutant, sequence (Q14839 449-496 C463W limits assumed): as the sequence (Q14839 449-496 limits assumed) above, with C15W counted along it
CHD4 PHD2 E447A mutant, sequence (Q14839 449-496 E450A limits assumed): as the sequence (Q14839 449-496 limits assumed) above, with E2A counted along it

**Q.** Which NMR exchange regime (CHD4 PHD2 finger) does the source give for “H3K4me3: histone H3 tri-methylated at Lys^4” here?
**A.** fast exchange regime

**Q.** What about the “Binding in pull-down (Western blot)” value [1] of the same substance?
**A.** significantly weaker

**Q.** With “H3K9me3: histone H3 tri-methylated at Lys^9” as the substance, how does the NMR exchange regime (CHD4 PHD2 finger) read?
**A.** intermediate-to-fast exchange regime

**Q.** And the “Binding compared with wild-type” value [2]?
**A.** significantly compromised

**Q.** What about the “Binding compared with wild-type” value (CHD4 PHD2 F448A mutant) of the same substance?
**A.** more weakly

**Q.** With “H3(3-10): peptide comprising residues Thr^3–Ser^10 but lacking Ala^1 and Arg^2 (TKQTARKS)” as the substance, how does the “NMR changes on titration” value (CHD4 PHD2 finger; wild-type PHD2, even a 10-fold excess of peptide) read?
**A.** no changes

**Q.** For “H3K9me1: histone H3 mono-methylated at Lys^9”, which “Binding in pull-down (Western blot)” value [1] is on record?
**A.** able to recognize

**Q.** Which results are given for “unmodified H3: unmodified histone H3 N-terminal tail peptide (residues 1–21 biotinylated in pull-down; 12-mer in NMR)”?
**A.** Kd (CHD4 PHD2 E447A mutant; E447A mutant): 0.9 mM; Binding compared with wild-type (CHD4 PHD2 E447A mutant; E447A mutant vs wild-type): significantly weaker; NMR exchange regime (CHD4 PHD2 finger): intermediate-to-fast exchange regime; Interaction with mutant PHD fingers [3]: abolish interactions; Kd (CHD4 PHD2 C460W mutant; C460W mutant): 3.7 mM; Binding compared with wild-type (CHD4 PHD2 C460W mutant; C460W mutant vs wild-type): significantly weaker

**Q.** For “H3K4me1: histone H3 mono-methylated at Lys^4”, which “Binding in pull-down (Western blot)” value [1] is on record?
**A.** significantly weaker

**Q.** Which results are given for “H3K9ac: histone H3 acetylated at Lys^9 (20-mer, Anaspec, in NMR; residues 1–21 in pull-down)”?
**A.** NMR exchange regime (CHD4 PHD2 finger): intermediate-to-fast exchange regime; Binding compared with wild-type (CHD4 PHD2 F448A mutant): more weakly
